Experimental data published in ChEMBL document CHEMBL3621164, “Discovery of Triazole CYP11B2 Inhibitors with in Vivo Activity in Rhesus Monkeys” (ACS Med Chem Lett, 2015).
Calls of active or inactive are those of the source. The rule behind the calls is not given here.

Experiments:
[1] = Inhibition of rhesus monkey CYP11B2 expressed in V79 cells assessed as aldosterone level after 3 hrs by HTRF assay in presence of 125 nM 11-deoxycorticosterone; format: cell-based; conditions: Macaca mulatta, V79, 3 h
Plasma = test: Free plasma concentration in rhesus monkey at 0.3 mg/kg, iv measured 90 mins post dose by LC/MS method; format: ADME, organism-based, Macaca mulatta; conditions: in vivo, 1.5 h
In short: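 Anesthetized rhesus monkeys dosed i.v.; plasma drug concentration measured 90 min postdose. Free (unbound) concentration calculated from total plasma level using the free fraction determined in rhesus plasma.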

[2] = Half life in rhesus monkey at 2 mg/kg administered through gavage; format: ADME, organism-based, Macaca mulatta; conditions: in vivo, po
Homo sapiens = species on record: Homo sapiens; test: Selectivity index, ratio IC50 for human CYP11B1 to IC50 for human CYP11B2
In short: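 Ratio of human CYP11B1 IC50 to human CYP11B2 IC50; each IC50 calculated from n ≥ 2 determinations.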

[3] = molecular target: T1, Cytochrome P450 11B1, mitochondrial (Homo sapiens, UniProt P15538); test: Inhibition of human CYP11B1 expressed in V79 cells assessed as cortisol level after 3 hrs by HTRF assay in presence of 250 nM 11-deoxycortisol; format: cell-based
T1 sequence (P15538 whole entry): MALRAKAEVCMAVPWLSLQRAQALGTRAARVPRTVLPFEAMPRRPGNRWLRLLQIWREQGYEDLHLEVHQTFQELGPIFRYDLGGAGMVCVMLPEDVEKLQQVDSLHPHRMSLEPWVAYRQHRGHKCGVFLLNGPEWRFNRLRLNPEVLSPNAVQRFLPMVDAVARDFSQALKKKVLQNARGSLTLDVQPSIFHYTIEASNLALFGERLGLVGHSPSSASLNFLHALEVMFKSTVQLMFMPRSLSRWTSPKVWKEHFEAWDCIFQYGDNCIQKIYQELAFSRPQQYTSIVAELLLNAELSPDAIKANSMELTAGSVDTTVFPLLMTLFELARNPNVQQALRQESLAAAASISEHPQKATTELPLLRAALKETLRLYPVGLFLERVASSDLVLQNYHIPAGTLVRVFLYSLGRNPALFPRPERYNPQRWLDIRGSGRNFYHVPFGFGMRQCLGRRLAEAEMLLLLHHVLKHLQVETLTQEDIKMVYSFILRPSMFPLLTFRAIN

[4] = Intrinsic clearance in Sprague-Dawley rat liver microsomes by LC/MS method; format: ADME; conditions: read-out: CLH
Rhesus monkey [5] = test: Effect on 11-deoxycortisol level in rhesus monkey plasma upto 1 mg/kg, iv by LC/MS method; format: functional, organism-based; conditions: Macaca mulatta
In short: (§1)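 Plasma aldosterone and 11-deoxycortisol quantified by LC–MS at time points up to 180 min postdose; AUCs over that period calculated and compared with baseline.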

[6] = molecular target: T2, Steroid 17-alpha-hydroxylase/17,20 lyase (Homo sapiens, UniProt P05093); test: Inhibition of human CYP17 expressed in COS7 cells assessed as DHEA level after 3 hrs by EIA assay in presence of 360 nM 17-hydroxypregnenolone; format: cell-based, COS-7
T2 sequence (P05093 whole entry): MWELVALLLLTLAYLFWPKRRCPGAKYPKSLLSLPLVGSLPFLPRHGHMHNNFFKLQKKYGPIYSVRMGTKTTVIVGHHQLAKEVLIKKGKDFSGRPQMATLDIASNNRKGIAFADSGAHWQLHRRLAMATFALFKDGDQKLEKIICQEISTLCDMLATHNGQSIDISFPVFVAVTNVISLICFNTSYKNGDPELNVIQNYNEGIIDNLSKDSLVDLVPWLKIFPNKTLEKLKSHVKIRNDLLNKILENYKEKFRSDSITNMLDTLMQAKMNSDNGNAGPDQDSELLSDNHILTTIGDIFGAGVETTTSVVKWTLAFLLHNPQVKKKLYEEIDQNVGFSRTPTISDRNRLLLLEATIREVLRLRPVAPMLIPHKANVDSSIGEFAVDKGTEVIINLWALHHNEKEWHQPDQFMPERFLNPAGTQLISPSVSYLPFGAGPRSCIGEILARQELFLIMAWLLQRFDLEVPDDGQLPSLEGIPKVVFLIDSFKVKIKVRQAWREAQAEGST

Rhesus monkey [7] = test: Dose normalized AUC in rhesus monkey at 2 mg/kg administered through gavage; format: ADME, organism-based, Macaca mulatta; conditions: in vivo, po
Rhesus monkey [8] = test: Decrease in aldosterone level in rhesus monkey plasma at 0.3 mg/kg, iv by LC/MS method; format: functional; conditions: Macaca mulatta; in short: as §1

Cc1nnc2n1-c1ccc(-c3cncc([C@](C)(O)C(F)(F)F)c3)cc1CC2
IC50 [1]: 0.012 µM | Cp(f) (Plasma): 73 nM | half-life [2]: 7.8 h | Ratio IC50 (Homo sapiens): 69 | IC50 [3]: 4.4 µM | CLint scaled [4]: < 20 mL/min/kg | Activity (Rhesus monkey [5]): inactive | IC50 [6]: > 10 µM | AUC (Rhesus monkey [7]): 16.26 µM·kg·h/mg | inhibition in vivo at 0.3 mg/kg (Rhesus monkey [8]): 71%
